Data on 26 compounds can be found in ChEMBL document CHEMBL5346918, “Design, synthesis and biological evaluation of Nucleosidic CD99 inhibitors that selectively reduce Ewing sarcoma viability” (Eur J Med Chem, 2023).

The source made the active and inactive calls. No cut-off for these calls is given here.

Assay [1] relates to TC-32. Briefly: Cytotoxicity against human TC-32 cells assessed as reduction in cell viability incubated for 48 hrs by CellTiter-Blue reagent based […] assay. In kind it is functional. The following applies: TC-32, 48 h. The method in brief: (§1)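 Cells seeded and grown to 60–80% confluency (usually 18–24 h), then treated 48 h with a range of concentrations prepared in each line's medium. CellTiter-Blue reagent added at the end of treatment and incubated 3–5 h at 37 °C, 5% CO₂. Fluorescence read at 560 nm excitation and 590 nm emission. IC50 from nonlinear regression, log(inhibitor) vs. normalized response.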
On the technique in general: Alamar Blue is a resazurin reagent that responds to reducing activity.

Assay [2] has as its system U2OS. Briefly: Cytotoxicity against human U2OS cells assessed as reduction in cell viability incubated for 48 hrs by CellTiter-Blue reagent based […] assay. In kind it is functional. The method in brief: as §1
Assay [3] in a line: Cytotoxicity against human TC71 cells assessed as reduction in cell viability incubated for 48 hrs by CellTiter-Blue reagent based […] assay. Conditions: TC-71, 48 h. In kind it is functional. The method in brief:
as §1

Assay [4] in a line: Cytotoxicity against human A4573 cells assessed as reduction in cell viability incubated for 48 hrs by CellTiter-Blue reagent based […] assay. Conditions: A4573, 48 h. The class given is functional. The method in brief: as §1
The subject of the next assay is SAOS-2. Briefly: Cytotoxicity against human SAOS-2 cells assessed as reduction in cell viability incubated for 48 hrs by CellTiter-Blue reagent based […] assay. The class given is functional. The following applies: SAOS-2, 48 h. In outline: as §1
Assay [5] relates to TC-32. Briefly: Induction of apoptosis in human TC-32 cells assessed as PARP cleavage at 0.1 to 0.4 uM incubated for 48 hrs by western blot analysis. In kind it is functional, cell-based. The following applies: dose 0.1-0.4 µM. The method in brief:
(§2)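 Cells treated 48 h with three concentrations per agent (0.1, 0.2 or 0.4 μM for one; 10, 20 or 40 μM for another). Total cell lysates immunoblotted for PARP and caspase 3 and their cleaved products. Actin used as loading control and for normalization. ECL signal imaged on PVDF, bands quantified by densitometry.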
A general note: Immunoblotting shows a protein as a band on a membrane.

For assay [6], the system named is TC-32. Briefly: Induction of apoptosis in human TC-32 cells assessed as caspase-3 cleavage at 0.1 to 0.4 uM incubated for 48 hrs by western blot analysis. The class given is functional, cell-based. The following applies: dose 0.1-0.4 µM. In outline: as §2
For assay [7], the system named is TC-32. Briefly: Induction of apoptosis in human TC-32 cells assessed as increase in hypodiploid subG1 population at 0.1 to 0.4 uM incubated for 48 hrs by propidium iodide staining based flow cytometry. In kind it is functional, cell-based. Conditions: dose 0.1-0.4 µM. In outline: (§3)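 Treatment same as the apoptosis blots (48 h; 0.1–0.4 μM or 10–40 μM). Adherent cells trypsinized and pooled with floating cells, then washed in PBS. Fixed in ice-cold 70% ethanol 1 h on ice, rehydrated, RNase A 100 μg/mL. Stained with propidium iodide at 50 μg/mL final for 1 h on ice. Sub-G1 fraction read by flow cytometry.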
A general note: Flow cytometry measures light scatter and fluorescence of single cells or particles in a stream.

The subject of assay [8] is U2OS. Briefly: Induction of apoptosis in human U2OS cells assessed as increase in hypodiploid subG1 population at 0.1 to 0.4 uM incubated for 48 hrs by propidium iodide staining based flow cytometry. In kind it is functional, cell-based. Conditions: dose 0.1-0.4 µM. In outline:
as §3

In assay [9] the test system is U2OS. Briefly: Induction of apoptosis in human U2OS cells assessed as PARP cleavage at 0.1 to 0.4 uM incubated for 48 hrs by western blot analysis. The class given is functional, cell-based. The following applies: dose 0.1-0.4 µM. In outline:
as §2

Assay [10] has as its system U2OS. Briefly: Induction of apoptosis in human U2OS cells assessed as caspase-3 cleavage at 0.1 to 0.4 uM incubated for 48 hrs by western blot analysis. In kind it is functional, cell-based. The following applies: dose 0.1-0.4 µM. The method in brief: as §2

As to `Nc1nc(-c2ccoc2)nc2c1ncn2[C@H]1C[C@H](O)[C@@H](CO)O1`, the IC50 (usually the midpoint of a concentration-inhibition curve) with TC-32 [1] was determined as 55 µM; in the assay with U2OS [2], 199 µM; in [3], 67.8 µM; in assay [4], 77.5 µM; in the assay with SAOS-2 it was 172 µM.
In the case of `Nc1nc(-c2ccoc2)nc2c1ncn2[C@@H]1O[C@H](CO)[C@@H](O)[C@@H]1F`, the IC50 (in the assay on TC-32 [1]; in the assay with U2OS [2]; in [3]; in assay [4]; in the assay on SAOS-2) was at least 50 µM throughout.
Regarding `Nc1nc(N2CCOCC2)nc2c1ncn2[C@@H]1O[C@H](CN2CCOCC2)[C@@H](O)[C@@H]1F`, the IC50 (in the assay with TC-32 [1]; in the assay with U2OS [2]; in assay [3]; in the assay on SAOS-2) was at least 100 µM in each case.
With `Nc1ncnc2c1ncn2[C@@H]1O[C@H](C(=O)O)[C@@H](O)[C@@H]1F`, the half-maximal inhibitory concentration (IC50) (in the assay with TC-32 [1]; in the assay on U2OS [2]; in [3]; in assay [4]; with SAOS-2) was at least 50 µM throughout.
Consider `Nc1nc(-c2ccsc2)nc2c1ncn2[C@H]1C[C@H](O)[C@@H](CO)O1`, for which the IC50 (in the assay on TC-32 [1]; in the assay on U2OS [2]; in assay [3]; in [4]; in the assay with SAOS-2) was at least 50 µM each time.
With `Nc1ncnc2c1ncn2[C@H]1C[C@H](O)[C@@H](CN2CCOCC2)O1`, the IC50 (in the assay on TC-32 [1]; in the assay on U2OS [2]; in assay [3]; in [4]; in the assay with SAOS-2) was at least 50 µM each time.
For `Nc1nc(Cl)nc2c1ncn2[C@H]1C[C@H](O)[C@@H](CO)O1` [CLADRIBINE], the 50% inhibitory concentration (IC50) is 2.92 µM in the assay with TC-32 [1]; at least 50 µM in the assay on U2OS [2]; 1.1 µM in [3]; 1.49 µM in [4]; at least 50 µM with SAOS-2.
For `C=C1O[C@@H](n2cnc3c(N)nc(N4CCOCC4)nc32)[C@@H](F)[C@@H]1O`, the IC50 with TC-32 [1] is 98 µM; in the assay on U2OS [2] it was 67 µM; in [3], at least 100 µM; in the assay on SAOS-2, 97.3 µM.
`Nc1ncnc2c1ncn2[C@@H]1O[C@H](CN2CCOCC2)[C@@H](O)[C@H]1F`: the IC50 (with TC-32 [1]; in the assay with U2OS [2]; in assay [3]; in [4]; in the assay on SAOS-2) was at least 50 µM each time.
With `Nc1nc(Cl)nc2c1ncn2[C@H]1C[C@H](O)[C@@H](CN2CCOCC2)O1`, the IC50 in the assay with TC-32 [1] was at least 100 µM; in the assay with U2OS [2], at least 100 µM; in assay [3] it was at least 100 µM; in the assay on SAOS-2, 97.3 µM.
For `Nc1ncnc2c1ncn2[C@@H]1O[C@H](C(=O)O)[C@@H](O)[C@H]1F`, the IC50 (in the assay on TC-32 [1]; in the assay on U2OS [2]; in [3]; in assay [4]; with SAOS-2) was at least 50 µM throughout.
In the case of `Nc1ncnc2c1ncn2[C@H]1C[C@H](O)[C@@H](C(=O)O)O1`, the IC50 (in the assay on TC-32 [1]; in the assay on U2OS [2]; in [3]; in assay [4]; with SAOS-2) was at least 50 µM throughout.
For `CSC[C@H]1O[C@@H](n2cnc3c(N)nc(SC)nc32)[C@@H](F)[C@@H]1O`, the IC50 (with TC-32 [1]; in the assay on U2OS [2]; in assay [3]; in assay [4]; in the assay with SAOS-2) was at least 50 µM each time.
With `Nc1nc(-c2ccsc2)nc2c1ncn2[C@@H]1O[C@H](CO)[C@@H](O)[C@@H]1F`, the IC50 (with TC-32 [1]; in the assay with U2OS [2]; in assay [3]; in assay [4]; in the assay on SAOS-2) was at least 50 µM each time.
Consider `CS(=O)(=O)C[C@H]1O[C@@H](n2cnc3c(N)nc(Cl)nc32)C[C@@H]1O`, for which the IC50 in the assay with TC-32 [1] was at least 50 µM; in the assay with U2OS [2] it was at least 50 µM; in [3] it was 36 µM; in assay [4], at least 50 µM; with SAOS-2 it was at least 50 µM.
Consider `Nc1ncnc2c1ncn2[C@@H]1C[C@@H](O)[C@H](C(=O)O)O1`, for which the IC50 (with TC-32 [1]; with U2OS [2]; in assay [3]; in [4]; with SAOS-2) was at least 50 µM in each case.
Take `Nc1nc(-c2cccnc2)nc2c1ncn2[C@H]1C[C@H](O)[C@@H](CO)O1`: the IC50 in the assay with TC-32 [1] came to 52.2 µM; in the assay on U2OS [2], 162 µM; in assay [3], 29.3 µM; in assay [4] it was 54.4 µM; with SAOS-2 it was 110 µM.
In the case of `Nc1nc(Cl)nc2c1ncn2[C@@H]1O[C@H](CN2CCOCC2)[C@@H](O)[C@@H]1F`, the IC50 (with TC-32 [1]; in the assay with U2OS [2]; in [3]; in the assay on SAOS-2) was at least 100 µM throughout.
Take `Nc1nc(Cl)nc2c1ncn2[C@@H]1O[C@H](COc2cc(C(=O)O)cc(C(=O)O)c2)[C@@H](O)[C@@H]1F`: the IC50 with TC-32 [1] is at least 100 µM; in the assay on U2OS [2], at least 100 µM; in assay [3], 96.7 µM; in the assay with SAOS-2 it was 86.5 µM.
As for `Nc1nc(-c2ccncc2)nc2c1ncn2[C@H]1C[C@H](O)[C@@H](CO)O1`, the IC50 (with TC-32 [1]; in the assay on U2OS [2]; in assay [3]; in [4]; in the assay with SAOS-2) was at least 50 µM throughout.
On to `Nc1nc(-c2ccncc2)nc2c1ncn2[C@@H]1O[C@H](CO)[C@@H](O)[C@@H]1F`, for which the IC50 (in the assay on TC-32 [1]; in the assay on U2OS [2]; in [3]; in assay [4]; in the assay on SAOS-2) was at least 50 µM throughout.
Take `CS(=O)(=O)C[C@H]1O[C@@H](n2cnc3c(N)nc(Cl)nc32)[C@@H](F)[C@@H]1O`: the IC50 in the assay on TC-32 [1] is at least 50 µM; with U2OS [2] it was at least 50 µM; in [3], 31.4 µM; in assay [4] it was at least 50 µM; in the assay with SAOS-2, at least 50 µM.
`Nc1ncnc2c1ncn2[C@@H]1C[C@@H](O)[C@H](CN2CCOCC2)O1`: the IC50 (in the assay with TC-32 [1]; in the assay with U2OS [2]; in assay [3]; in [4]; with SAOS-2) was at least 50 µM throughout.
For `Nc1nc(Cl)nc2c1ncn2[C@@H]1O[C@H](CO)[C@@H](O)[C@@H]1F` [CLOFARABINE], the result in the assay on TC-32 [5], in the assay on TC-32 [6] and with TC-32 [7] was Active. Further, the IC50 was 0.13 µM in the assay on TC-32 [1]; at least 50 µM with U2OS [2]; 0.09 µM in [3]; 0.18 µM in assay [4]; at least 50 µM in the assay with SAOS-2. In addition, the outcome with U2OS [8], in the assay on U2OS [9] and in the assay on U2OS [10] was inactive.
On to `Nc1ncnc2c1ncn2[C@@H]1O[C@H](CN2CCOCC2)[C@@H](O)[C@@H]1F`, for which the IC50 (with TC-32 [1]; in the assay with U2OS [2]; in assay [3]; in assay [4]; in the assay with SAOS-2) was at least 50 µM each time.
For the compound `Nc1nc(Cl)nc2c1ncn2[C@H]1C[C@H](O)[C@@H](COc2cc(C(=O)O)cc(C(=O)O)c2)O1`, the IC50 (in the assay on TC-32 [1]; in the assay on U2OS [2]; in assay [3]; in the assay with SAOS-2) was at least 100 µM each time.
